According to ChEMBL document CHEMBL1765065, “Pro-soft Val-boroPro: a strategy for enhancing in vivo performance of boronic acid inhibitors of serine proteases” (J Med Chem, 2011):
Activity calls are given as the source filed them. The rule behind the calls is not given here. Starred links: 1 amine or outer side, 2 acyl side, 3 side chain; linkers in the order of their positions; H or OH if unused. Residues, ends and D or L forms follow the SMILES beside them. *: point of attachment. Suc = O=C(CCC(=O)[*:2])[*:1]; boroPro = OB(O)[C@@H]1CCCN1*

Assays:
[1] = Chemical stability of the compound assessed as half life at physiological pH; assay type: physicochemical
[2] = target: T1, Dipeptidyl peptidase 4 (Homo sapiens, UniProt P27487); test: Inhibition of DDP4 at pH 7.4 preincubated with alpha-chymotrypsin up to 8 hrs
How it was run: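 Prodrug preincubated with 0.1 mM α-chymotrypsin for 0, 0.5, 1, 2, 4, 6 or 24 h before purified DPPIV was added. The DPPIV assay then followed: 0.3 mM H-Ala-Pro-pNA, A410, HEPES/NaCl buffer.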
Target sequence in this assay (P27487 whole entry): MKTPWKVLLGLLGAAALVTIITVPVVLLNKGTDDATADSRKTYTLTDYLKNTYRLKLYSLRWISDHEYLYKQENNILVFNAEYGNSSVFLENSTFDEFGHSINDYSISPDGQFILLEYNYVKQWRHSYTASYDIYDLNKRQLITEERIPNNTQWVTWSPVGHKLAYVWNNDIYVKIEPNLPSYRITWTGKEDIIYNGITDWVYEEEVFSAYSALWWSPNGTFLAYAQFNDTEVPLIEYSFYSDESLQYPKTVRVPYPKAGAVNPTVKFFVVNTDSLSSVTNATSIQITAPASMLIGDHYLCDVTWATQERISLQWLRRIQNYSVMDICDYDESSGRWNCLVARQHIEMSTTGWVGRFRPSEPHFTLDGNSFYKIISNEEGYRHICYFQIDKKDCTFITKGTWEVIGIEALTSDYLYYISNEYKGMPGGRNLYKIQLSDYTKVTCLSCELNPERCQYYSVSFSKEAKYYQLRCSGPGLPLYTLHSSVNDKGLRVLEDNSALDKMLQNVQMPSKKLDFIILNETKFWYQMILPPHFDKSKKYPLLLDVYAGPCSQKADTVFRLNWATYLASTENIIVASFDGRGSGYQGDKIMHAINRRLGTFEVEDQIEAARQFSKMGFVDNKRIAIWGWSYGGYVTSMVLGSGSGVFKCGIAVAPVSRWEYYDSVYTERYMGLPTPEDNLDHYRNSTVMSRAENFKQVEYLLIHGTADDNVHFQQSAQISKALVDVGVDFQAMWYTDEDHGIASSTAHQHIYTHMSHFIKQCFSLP

[3] = target: T1, Dipeptidyl peptidase 4; test: Inhibition of DDP4
How it was run: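 Purified DPPIV (~1 nM) in 0.1 M HEPES, 0.14 M NaCl, pH 7.4 or 8.0, at 25 or 37 °C. Inhibitor (10^-5 to 10^-11 M) preincubated 10 min with enzyme before 0.3 mM H-Ala-Pro-pNA; A410 read. Stocks made in HCl pH 2.0 or buffer pH 7.4/8.0 and diluted just before use.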
Target sequence in this assay (P27487 whole entry, looked up): as the sequence (P27487 whole entry) above

[4] = Inhibition of alpha-chymotrypsin
[5] = target: T1, Dipeptidyl peptidase 4; test: Inhibition of DDP4 at pH 2 preincubated for 10 mins
Target sequence in this assay (P27487 whole entry): as above

[6] = target: T1, Dipeptidyl peptidase 4; test: Inhibition of DDP4 at pH 7.4 preincubated for 10 mins
Target sequence in this assay (P27487 whole entry): as above

[7] = tested on: Mus musculus; test: Antidiabetic activity in po dosed C57BL/KS01HSDLeprdb mouse assessed as decrease in serum glucose AUC level by oral glucose tolerance test; assay type: functional, organism-based
How it was run: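 Diabetic male C57BL/KS01HSDLeprdb mice (nondiabetic C57BL/6NHHsd as comparison) acclimated 3 weeks and fasted 4 h. Given 0.0025, 0.01, 0.025 or 0.05 mg/kg free-inhibitor equivalent by oral gavage; vehicle H2O. Oral glucose 1 g/kg given 3 h post-dose. Glucometer blood glucose at predose, 15, 30, 60, 120 and 240 min (5 mice/group); AUC.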

[8] = tested on: Mus musculus; test: Antidiabetic activity in C57BL/KS01HSDLeprdb mouse assessed as decrease in serum glucose AUC level at 0.5 mg/kg, po by oral glucose tolerance test; assay type: functional, organism-based; design: dose 0.5 mg/kg
[9] = (§1) Toxicity in po dosed Fisher rat assessed as mortality measured up to 24 hrs; assay type: organism-based; settings: Fisher, in vivo
[10] = Effect on pro-drug activation assessed as Chg-Pro formation by mass spectrometry; assay type: physicochemical
How it was run: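 Prodrug (10 mM stock) incubated with purified DPPIV (2 μM stock) or no enzyme in 0.1 M HEPES, 0.14 M NaCl, pH 8.0, for 10 min at 25 °C. Desalted on C18 and lyophilized. Chg-Pro detected by reverse-phase HPLC-MS scanning its m/z; Chg-Pro was the reference.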

[11] = tested on: Mus musculus; test: DDP4-mediated pro-drug activation in ip dosed wild type C57BL/6 mouse assessed as pro-drug level in serum by LC/MS analysis; assay type: organism-based; settings: in vivo
How it was run: (§2)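 Wild-type C57BL/6 (CD26+/+) or DPPIV knockout (CD26-/-) mice, 3 per group, acclimated ≥1 week. Given 50 μg ip in PBS. Blood taken by cardiac puncture after 5 min and treated with 10% TCA. Supernatant intact prodrug quantified by reverse-phase HPLC-MS base peak chromatograms.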

[12] = tested on: Mus musculus; test: DDP4-mediated pro-drug activation in ip dosed CD26 -/- mouse assessed as pro-drug level in serum by LC/MS analysis; assay type: organism-based; settings: in vivo; how it was run: as §2
[13] = tested on: Rattus norvegicus; test: as §1; assay type: organism-based; settings: in vivo, 24 h

Compound: CC(=O)N[C@H](C(=O)N1CCC[C@H]1B(O)O)C(C)C
- half-life [1]: 30 min

Compound: C[C@H](NC(=O)CCC(=O)O)C(=O)N[C@@H](C)C(=O)N1CCC[C@H]1C(=O)N[C@@H](Cc1ccccc1)C(=O)N[C@@H](C)C(=O)N1CCC[C@H]1B(O)O (Suc-AAPFA-boroPro)
- IC50 [2]: 0.7 nM
- inhibition [3]: inactive
- inhibition [4]: inactive

Compound: C[C@H](NC(=O)[C@@H]1CCCN1C(=O)[C@@H](N)Cc1ccccc1)C(=O)N1CCC[C@H]1B(O)O
- IC50 [5]: 8.3 nM
- IC50 [6]: 7 nM

Compound: CC(C)[C@H](N)C(=O)N1CCC[C@H]1B(O)O [TALABOSTAT]
- Activity [7]: Dose-dependent effect
- Activity [8]: inactive
- LD50 at 24 h [9]: 0.5 mg/kg

Compound: CC(C)[C@H](NC(=O)[C@@H]1CCCN1C(=O)[C@@H](N)C1CCCCC1)C(=O)N1CCC[C@H]1B(O)O
- IC50 [5]: 20 nM
- IC50 [6]: 19 nM
- Activity [10]: Not Active
- Activity [11]: Not Active
- Activity [12]: Active
- Activity [7]: Dose-dependent effect
- Activity [8]: Active
- Activity [13]: Non-toxic
